SR-BI uptake up = SR-BI HDL lipid transfer activation | activation, % at 12.5 µM | 0.096% of 320,000 active | CHO ldlA[mSR-BI] cells, DiI-HDL uptake fluorescence, 3 h; 100 = double the neutral-control signal;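 active = mean replicate activation of at least 60% and every replicate at or above 60%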;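 also: 0% = median plate neutral-control signal and 100% = twice that signal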
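Test system: SR-BI-overexpressing, LDLR-lacking CHO cells. Measured by: DiI fluorescence, bottom read. Medium: Ham's F12 with 0.5% BSA, HEPES 25 mM, pH 7.4. Timing: 3 h uptake period with compound, 37 °C.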
SR-BI DiI inh = mouse SR-BI HDL lipid transfer inhibition; ldlA[mSR-BI] CHO cells, DiI-HDL uptake fluorescence, 3 h; inhibition, % at 12.5 µM; 0.96% of 320,000 active; AID 488896;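 active = mean replicate inhibition of at least 70% and a set share of replicates each scoring 70 or more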;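 also: 0% = median of neutral control wells and 100% = median of positive control wells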
Target sequence (Q61009 whole entry, looked up): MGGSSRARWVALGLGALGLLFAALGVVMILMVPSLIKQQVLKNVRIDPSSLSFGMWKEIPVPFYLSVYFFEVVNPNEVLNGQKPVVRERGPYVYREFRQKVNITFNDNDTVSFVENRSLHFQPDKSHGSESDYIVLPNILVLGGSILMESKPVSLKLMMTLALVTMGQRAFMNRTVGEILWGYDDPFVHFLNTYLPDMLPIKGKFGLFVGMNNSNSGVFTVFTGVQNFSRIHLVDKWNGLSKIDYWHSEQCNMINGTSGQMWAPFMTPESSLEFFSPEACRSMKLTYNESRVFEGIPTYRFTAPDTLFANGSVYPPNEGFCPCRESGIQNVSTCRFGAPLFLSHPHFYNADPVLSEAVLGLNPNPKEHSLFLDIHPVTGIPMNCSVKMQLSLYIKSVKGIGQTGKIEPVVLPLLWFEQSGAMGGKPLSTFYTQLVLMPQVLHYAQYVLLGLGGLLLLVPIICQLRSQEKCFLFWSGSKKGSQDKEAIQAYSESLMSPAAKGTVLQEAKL
Dyrk1A ADPGlo = blocks rat Dyrk1A kinase activity; Q63470; inhibition, % at 12.5 µM; ADP-Glo luminescence, NFATc1 peptide; 0.43% of 310,000 active;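 also: plate controls were vehicle with enzyme for no effect and no enzyme for full effect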
CDK5 inh = blocks human CDK5/p35 kinase activity | Q00535+Q15078 | 0.01% of 330,000 active | inhibition, % at 10 µM | Recombinant CDK5/p35, ADP-Glo luminescence, 60 min;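 active = highest replicate inhibition of at least 50% and at least 75% of replicates reaching 50%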;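 also: plate controls were DMSO neutral control for no effect and GW8510 at 10 µM for full effect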
dFosB activator = mouse delta FosB homodimer activation; P13346; purified delta FosB, TAMRA-CDK5 oligo fluorescence polarization; percent of positive-control signal above neutral wells; AID 493131; activation, % at 25 µM; 0.99% of 340,000 active;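 active = mean activation above about 17%, with every replicate also reaching it, limit read from the data, passing the limit was not always enough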
NSD2 inh = NSD2 (human) methyltransferase inhibition | NSD2 peptide methylation, AlphaScreen, 120 min | inhibition, % at 12.5 µM | 0.54% of 310,000 active | AID 743445
AlphaScreen art = AlphaScreen assay artifact in NSD2 counter-screen. AlphaScreen artifact counterscreen, preloaded methylated H4 peptide. AID 1053174. AC35, µM (series often up to 10 µM), inactives show at the highest dose activity change, negative = signal loss. 9.4% of 1,500 active. shares compounds with NSD2 inh; call rule not given here
Active calls of the source: *. An excerpt weighted towards active compounds, which were near 2.5% of everything screened. Rule as the data show it, unless noted: active = inhibition above about 50%; inactive = the rest.

CCOC(=O)c1ccc(CC(=O)c2ccc(O)c(O)c2O)o1 was read as SR-BI uptake up -5.3, SR-BI DiI inh 5.3, Dyrk1A ADPGlo -1.6, CDK5 inh 0.9, dFosB activator -2.4, NSD2 inh 91.2* and AlphaScreen art -8.4%.
CNC(=O)C(C)N1c2cccc3cccc(c23)S1(=O)=O (stereo unspecified) was read as SR-BI uptake up 10.0, SR-BI DiI inh -10.0, Dyrk1A ADPGlo -4.4, CDK5 inh 1.3, dFosB activator -6.2 and NSD2 inh -0.1.
For O=C(NC(c1ccc(Cl)cc1)c1cc(Cl)c2cccnc2c1O)c1cccnc1 (stereo unspecified) the results were SR-BI uptake up -3.9, SR-BI DiI inh 3.9, Dyrk1A ADPGlo 2.0, CDK5 inh 0.8, dFosB activator 12.7, NSD2 inh 62.7* and AlphaScreen art -3.5%.
`CCOC(=O)c1cccc(P(C)(C)=O)c1` gave SR-BI uptake up 33.2, SR-BI DiI inh -14.3, Dyrk1A ADPGlo -0.2, CDK5 inh -1.0, dFosB activator -7.9, NSD2 inh 78.6* and AlphaScreen art 2.4%.
Cc1onc(-c2c(Cl)cccc2Cl)c1C(=O)ONC(=O)c1cc(C(F)(F)F)cc(C(F)(F)F)c1 was read as SR-BI uptake up 6.7, SR-BI DiI inh -6.7, CDK5 inh 0.1, dFosB activator 5.6, NSD2 inh 59.2* and AlphaScreen art -0.4%.
`O=S(=O)(CCNCCc1ccccc1)NC1CCCCC1` gave SR-BI uptake up 8.0, SR-BI DiI inh -8.0, Dyrk1A ADPGlo -1.6, CDK5 inh 0.2 and dFosB activator -12.7.
`O=C(O)Cc1ccc(-n2cccc2)cc1` gave SR-BI uptake up 2.0, SR-BI DiI inh -2.0, Dyrk1A ADPGlo -0.9, CDK5 inh -11.4, dFosB activator -7.9, NSD2 inh 116.8* and AlphaScreen art -3.8%.
Nc1c2c(=O)[nH]c(O)cc2nn1-c1ccccc1 was read as SR-BI uptake up 1.1, SR-BI DiI inh -1.1, Dyrk1A ADPGlo 18.1, CDK5 inh 1.7, dFosB activator -4.4, NSD2 inh 99.6* and AlphaScreen art -3.5%.
`Cc1ccccc1CN1CCN(C(=O)c2ccco2)CC1` gave SR-BI uptake up inconclusive, SR-BI DiI inh -132.9, Dyrk1A ADPGlo -1.2, CDK5 inh 0.4, dFosB activator -4.2, NSD2 inh 56.1* and AlphaScreen art -5.4%.
`O=C1c2cccc(Sc3ccccc3)c2C(=O)c2c(Sc3ccccc3)cccc21` gave SR-BI uptake up -14.1, SR-BI DiI inh 14.1, Dyrk1A ADPGlo 0.5, CDK5 inh -0.6, dFosB activator -11.5, NSD2 inh 75.6* and AlphaScreen art -16.6%.
`CCC(C)Nc1nc(CN2CCOCC2)nc2sc3c(c12)CCC3` (stereo unspecified) gave SR-BI uptake up -20.3, SR-BI DiI inh 20.3, Dyrk1A ADPGlo 8.0, CDK5 inh 2.3, dFosB activator -5.4 and NSD2 inh 1.7.
CC(=O)Nc1ccc(Sc2ccccc2C(=O)O)cn1 was read as SR-BI uptake up 30.0, SR-BI DiI inh -30.0, Dyrk1A ADPGlo 1.1, CDK5 inh 0.4, dFosB activator 1.0, NSD2 inh 72.5* and AlphaScreen art -4.0%.
CN(C)c1cccc2c(S(=O)(=O)Nc3ccccn3)cccc12 was read as SR-BI uptake up 17.2, SR-BI DiI inh -17.2, Dyrk1A ADPGlo -10.0, CDK5 inh -1.7, dFosB activator -8.8, NSD2 inh 57.8* and AlphaScreen art -2.7%.
C/C(=N\NC(=O)c1c(Cl)cnn1C)c1cccc(NC(=O)C(C)C)c1 was read as SR-BI uptake up -15.5, SR-BI DiI inh 15.5, Dyrk1A ADPGlo 3.5, CDK5 inh -0.2, dFosB activator -9.8 and NSD2 inh -3.7.
`CC(=O)Nc1ccc(OS(=O)(=O)c2ccc(C(C)(C)C)cc2)cc1` gave NSD2 inh 0.6.
Cc1cccc(Nc2nc(NCc3ccco3)nc(N)c2[N+](=O)[O-])c1 was read as SR-BI uptake up -32.9, SR-BI DiI inh 32.9, Dyrk1A ADPGlo 17.4, CDK5 inh -0.5, dFosB activator 5.3, NSD2 inh 96.4* and AlphaScreen art -5.3%.
`CCN(CC)CCNc1cc(C)nc2c1C(=O)C(=O)C=C2N1CCCCC1` gave SR-BI uptake up 8.7, SR-BI DiI inh -8.7, Dyrk1A ADPGlo -4.3, CDK5 inh -0.8, dFosB activator -4.3, NSD2 inh 117.9* and AlphaScreen art 1.5%.
CC(=O)N1CCN(c2ccc(NC(=O)c3cccc(Cl)c3Cl)cc2)CC1 was read as SR-BI uptake up -47.7, SR-BI DiI inh 47.7, Dyrk1A ADPGlo 12.3, CDK5 inh -0.6, dFosB activator -3.4 and NSD2 inh -0.2.
CCOc1ccc(OCCn2c(S(=O)(=O)O)nc3c(N)ncnc32)cc1 was read as SR-BI uptake up 9.6, SR-BI DiI inh -9.6, Dyrk1A ADPGlo -2.1, CDK5 inh -0.3, dFosB activator 3.1 and NSD2 inh -4.1.
Screening CN(C)Cc1csc(NC(=O)Nc2cccc(Cl)c2)n1 returned NSD2 inh 74.3* and AlphaScreen art -4.4%.
`COC(=O)c1nnn(-c2nonc2N)c1COc1ccc(C=O)cc1OC` gave Dyrk1A ADPGlo -3.0, CDK5 inh -2.6, dFosB activator -7.6 and NSD2 inh -0.1.
For O=C(CCCN1C(=O)c2cccc3cccc(c23)C1=O)N1CCN(c2ccccc2)CC1 the results were SR-BI uptake up 0.8, SR-BI DiI inh -0.8, Dyrk1A ADPGlo 5.8, CDK5 inh -0.6, dFosB activator -1.2 and NSD2 inh 0.6.
Nc1ccc2c(c1)OCCOCCOCCOCCOCCO2 was read as SR-BI uptake up 19.5, SR-BI DiI inh -19.5, Dyrk1A ADPGlo 7.1, CDK5 inh 0.3, dFosB activator -7.4, NSD2 inh 64.4* and AlphaScreen art -0.3%.
`O=C(OCc1ccccc1)N1CCC2CC1c1c(-c3ccc(C(F)(F)F)cc3)cccc12` (stereo unspecified) gave CDK5 inh -3.6 and dFosB activator 0.0.
Screening O=C(COC(=O)c1n[nH]c2ccccc12)Nc1ccc([N+](=O)[O-])cc1 returned SR-BI uptake up -6.7, SR-BI DiI inh 6.7, Dyrk1A ADPGlo -1.1, CDK5 inh -0.7, dFosB activator 14.1 and NSD2 inh 2.1.
`CCc1ccc(N=C2NC(=O)/C(=C/c3cc(Br)c(OCC(=O)O)c(OC)c3)S2)cc1` gave SR-BI uptake up -0.9, SR-BI DiI inh 0.9, CDK5 inh -3.0, dFosB activator -10.2 and NSD2 inh 10.6.
Screening CC(C)(C)OC(=O)NC1CNNC1=O (stereo unspecified) returned SR-BI uptake up -6.5, SR-BI DiI inh 6.5, Dyrk1A ADPGlo 6.7, CDK5 inh 1.4 and dFosB activator 2.5.
